The source made the active and inactive calls. The calls are words filed in the database; no cut-off is given here.

One may read the Tmax as the time from dosing to the highest level. A word on the EC50: it is the concentration giving half of the maximal effect. In general, fraction unbound refers to the share of the substance not bound to proteins or other matrix. What is called Cmax is the maximum level reached in the sampled fluid or tissue. The term AUC denotes concentration integrated over time.

Data set [1] is described as follows: Tmax in HRN mouse at 10 mg/kg, ip by UPLC-MS/MS analysis. In kind it is ADME, organism-based. The settings on record: in vivo. A digest of the protocol:
(§1)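 Female NMRI or HRN mice (n = 3) given a single IP dose of 10 mg kg-1 free base in 5% DMSO/40% PEG400/55% water or 15% solutol/85% water, 10 mL kg-1. Blood sampled at 5, 15, 30 min and 1, 2, 4, 6, 8 h, diluted with two volumes of water, assayed by UPLC-MS/MS. PK parameters derived from the mean blood concentration–time curve.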

Data set [2] has as its system Trypanosoma brucei. Briefly: Antiparasitic activity against bloodstream-form Trypanosoma brucei assessed as cidal in presence of 5% Co2 at > 5.6 uM incubated for 24 hrs by static-cidal assay. In kind it is functional, organism-based.
In data set [3] the test system is Trypanosoma brucei. Briefly: Antiparasitic activity against bloodstream-form Trypanosoma brucei in presence of 5% Co2 incubated for 69 hrs followed by resazurin addition further incubated for 4 hrs. In kind it is functional, organism-based. On the technique in general: Resazurin is reduced to fluorescent resorufin, in cell work by metabolically active cells.
The nature of data set [4]: Metabolic stability in CD1 mouse liver microsomes assessed as intrinsic clearance by UPLC-MS/MS analysis. In kind it is ADME. In short, it runs like this:
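Compound at 0.5 μM incubated with female CD1 mouse liver microsomes (0.5 mg mL-1, 50 mM potassium phosphate pH 7.4). Reaction started with excess NADPH. Aliquots taken at 0, 3, 6, 9, 15, 30 min and quenched in acetonitrile with internal standard, then analysed by UPLC-MS/MS.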

The nature of data set [5]: Fraction unbound in NMRI mouse. It counts as ADME.
Data set [6] can be described thus: Cmax in HRN mouse at 10 mg/kg, ip by UPLC-MS/MS analysis. In kind it is ADME, organism-based. The arrangement: dose 10 mg/kg, route ip. The settings on record: in vivo. A digest of the protocol:
as §1

Data set [7] is described as follows: AUC in NMRI mouse at 10 mg/kg, […] by UPLC-MS/MS analysis. In kind it is ADME, organism-based. On the set-up: dose 10 mg/kg. Conditions: in vivo. A digest of the protocol: as §1
Data set [8] is described as follows: Tmax in NMRI mouse at 10 mg/kg, po by UPLC-MS/MS analysis. In kind it is ADME, organism-based. The settings on record: in vivo. A digest of the protocol:
(§2)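 Oral gavage at 10 mg kg-1 free base in 10% DMSO/40% PEG400/50% water, 5 mL kg-1, to female NMRI mice (n = 3) or Sprague-Dawley rats. Blood drawn at 5, 15, 30 min and 1, 2, 4, 6, 8 h, mixed with two volumes of water, measured by UPLC-MS/MS. Parameters taken from the mean blood concentration–time curve.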

Data set [9] in a line: Permeability across blood brain barrier in NMRI mouse stage 2 CNS model. It counts as ADME. The settings on record: read-out: BBR. A digest of the protocol:
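Female NMRI mice (n = 3) received a 10 mg kg-1 IV bolus in 15% solutol. At 30 min, under terminal isoflurane anesthesia, blood was taken by cardiac puncture and the brain removed. Both were quantified by UPLC-MS/MS; brain (ng g-1) divided by blood (ng mL-1) per mouse gives the brain:blood ratio.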

Data set [10] concerns Trypanosoma brucei. Nature of the data set: Antiparasitic activity against bloodstream-stage Trypanosoma brucei measured after 73 hrs by resazurin assay. In kind it is functional, organism-based.
The nature of data set [11]: Cmax in NMRI mouse at 10 mg/kg, ip by UPLC-MS/MS analysis. The settings on record: in vivo. It counts as ADME, organism-based. On the set-up: dose 10 mg/kg, route ip. In short, it runs like this: as §1
Data set [12] is described as follows: Fraction unbound in NMRI mouse brain stage 2 CNS model. It counts as ADME.
The nature of data set [13]: Drug metabolism in mouse liver microsomes assessed as retention time of 4-hydroxycyclohexyl metabolite at 0.5 to 5 uM for 60 mins by LC-MS analysis. It counts as ADME, Microsome. The settings on record: 1 h, dose 0.5-5 µM. A digest of the protocol: (§3)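 Mouse liver microsomes incubated with compound at 0.5 and 5 μM for 60 min. Oxidized metabolites (m/z 354) detected and their retention times recorded by LC–MS.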

The test system of data set [14] is Trypanosoma brucei brucei. Briefly: Antiparasitic activity against Trypanosoma brucei brucei S427 injected in NMRI mouse assessed as cure by measuring reduction in parasitemia at 10 mg/kg, ip twice daily for 4 days measured upto 30 days by stage I efficacy study. It counts as functional, organism-based. Conditions: time 4.0 day. In short, it runs like this: (§4)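 Female NMRI mice (3–5 per group) infected IP with 1 × 10^4 bloodstream T. b. brucei S427 from cryopreserved stabilate diluted in Hanks' balanced salt solution with glucose. Dosed IP twice daily, days 3–6, in 5% DMSO/40% PEG400/55% water, 10 mL kg-1, prepared fresh daily. Parasitemia followed to day 30; untreated control group of three mice.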

Data set [15] can be described thus: Drug metabolism in mouse liver microsomes assessed as retention time of 3-hydroxycyclohexyl metabolite at 0.5 to 5 uM for 60 mins by LC-MS analysis. It counts as ADME, Microsome. The settings on record: 1 h, dose 0.5-5 µM. A digest of the protocol: as §3
Data set [16] concerns Trypanosoma brucei brucei. Nature of the data set: Antiparasitic activity against Trypanosoma brucei brucei S427 injected in NMRI mouse assessed as cure by measuring reduction in parasitemia at 10 mg/kg, ip twice daily for 4 days by stage I efficacy study. The arrangement: scale not given: the % may be the effect or the level left. The settings on record: time 4 day. In kind it is functional. In short, it runs like this:
as §4

Data set [17] is described as follows: Cmax in NMRI mouse at 10 mg/kg, po by UPLC-MS/MS analysis. The settings on record: in vivo. On the set-up: dose 10 mg/kg, route po. It counts as ADME, organism-based. A digest of the protocol:
as §2

Data set [18] is described as follows: Toxicity in mouse assessed as tolerability at 20 mg/kg, ip. It counts as organism-based. The settings on record: in vivo.
A short description of data set [19]: AUC in NMRI mouse at 10 mg/kg, po by UPLC-MS/MS analysis. It counts as ADME, organism-based. The settings on record: in vivo. On the set-up: dose 10 mg/kg, route po. A digest of the protocol: as §2
A short description of data set [20]: Selectivity index, ratio of EC50 for human MRC-5 cells to EC50 for bloodstream-form Trypanosoma brucei. In kind it is toxicity. Conditions: read-out: Selectivity Index.
For data set [21], the system named is Trypanosoma brucei. Briefly: Antiparasitic activity against bloodstream-form Trypanosoma brucei assessed as static in presence of 5% Co2 at < 5.6 uM incubated for 24 hrs by static-cidal assay. It counts as functional, organism-based.
Data set [22] in a line: Tmax in NMRI mouse at 10 mg/kg, ip by UPLC-MS/MS analysis. It counts as ADME, organism-based. Conditions: in vivo. In short, it runs like this:
as §1

The nature of data set [23]: Antiproliferative activity against human MRC5 cells in presence of 5% Co2 incubated for 69 hrs followed by resazurin addition further incubated for 4 hrs. In kind it is toxicity, cell-based.
The nature of data set [24]: AUC in HRN mouse at 10 mg/kg, […] by UPLC-MS/MS analysis. In kind it is ADME, organism-based. On the set-up: dose 10 mg/kg. Conditions: in vivo. A digest of the protocol:
as §1

For the compound `Nc1nc(NC2CCCCC2)sc1C(=O)c1c(F)cccc1F`, the Tmax was determined as 30 min in data set [1], 30 min in [8] and 15 min in [22]. The result in data set [2], in data set [14] and in data set [21] was Active. Also, the half-maximal effective concentration (EC50) in data set [3] and in data set [10] was 110 nM in each case. Moreover, the CLH in data set [4] turned out to be 15 mL/min/g. Further, the free fraction (fraction unbound) in data set [5] worked out at 0.0063; in [12], 0.006. Further, the results for the Cmax in data set [6], in [11] and in data set [17] were 3800 ng/mL, 830 ng/mL and 33 ng/mL, respectively. The exposure (AUC) was 66 µg·h/mL in data set [7], 5.7 µg·h/mL in data set [19] and 1000 µg·h/mL in data set [24]. Besides, the Kp in [9] was found to be 3.3. Also, the Retention_time in data set [13] worked out at 3.43 min; in [15], 3.86 min. For the same compound, the Activity is 100% in data set [16] and “Toxic” in data set [18]. The selectivity ratio in data set [20] came to 11. Moreover, the EC50 at 69 h in [23] stood at 1200 nM.
